The source of these data is paper PMC5508980 (Molecular nutrition & food research, 2017).

What all share (type): biochemical
For one test, the target named is recombinant HDAC3 (Homo sapiens, UniProt O15379). The experiment in a line: Recombinant HDAC activity assay. The conditions noted are these: for remaining activity at 50 µM: 2 h, read-out: % HDAC activity, Class I HDACs, 3.
The target in another test is recombinant HDAC5 (Homo sapiens, UniProt Q9UQL6). The experiment in a line: Recombinant HDAC activity assay. The settings on record: for remaining activity at 50 µM: 2 h, read-out: % HDAC activity, Class IIa HDACs, 5.
recombinant HDAC5, sequence (Q9UQL6 whole entry): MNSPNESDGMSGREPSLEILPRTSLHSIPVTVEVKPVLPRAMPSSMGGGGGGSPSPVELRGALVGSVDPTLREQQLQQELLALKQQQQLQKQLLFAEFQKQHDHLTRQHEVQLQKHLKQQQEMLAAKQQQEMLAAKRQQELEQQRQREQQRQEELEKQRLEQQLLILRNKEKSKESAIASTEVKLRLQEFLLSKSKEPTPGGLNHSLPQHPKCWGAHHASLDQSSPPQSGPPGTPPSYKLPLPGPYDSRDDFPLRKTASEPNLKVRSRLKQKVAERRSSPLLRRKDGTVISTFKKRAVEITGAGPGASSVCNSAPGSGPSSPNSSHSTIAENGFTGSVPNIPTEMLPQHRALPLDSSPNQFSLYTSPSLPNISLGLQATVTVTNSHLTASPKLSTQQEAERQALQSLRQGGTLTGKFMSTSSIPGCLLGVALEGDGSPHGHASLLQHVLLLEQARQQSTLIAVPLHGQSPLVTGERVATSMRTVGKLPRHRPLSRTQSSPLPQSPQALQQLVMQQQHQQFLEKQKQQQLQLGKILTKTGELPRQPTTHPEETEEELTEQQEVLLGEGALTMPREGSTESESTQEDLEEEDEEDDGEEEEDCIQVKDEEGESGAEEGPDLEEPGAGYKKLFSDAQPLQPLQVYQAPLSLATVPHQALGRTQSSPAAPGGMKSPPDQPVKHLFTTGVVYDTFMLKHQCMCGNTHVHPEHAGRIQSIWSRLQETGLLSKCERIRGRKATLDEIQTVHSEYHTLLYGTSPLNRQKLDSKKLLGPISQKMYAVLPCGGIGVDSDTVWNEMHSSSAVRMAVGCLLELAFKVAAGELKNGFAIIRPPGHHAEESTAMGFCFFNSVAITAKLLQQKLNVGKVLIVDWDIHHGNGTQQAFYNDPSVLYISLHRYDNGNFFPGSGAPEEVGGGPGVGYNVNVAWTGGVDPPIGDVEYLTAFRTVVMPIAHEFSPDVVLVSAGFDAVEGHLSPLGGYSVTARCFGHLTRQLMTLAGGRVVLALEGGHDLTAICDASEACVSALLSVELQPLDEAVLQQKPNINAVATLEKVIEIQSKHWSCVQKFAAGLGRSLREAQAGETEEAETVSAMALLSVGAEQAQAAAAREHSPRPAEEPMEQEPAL
The target of the next test is T1, recombinant HDAC7 (Homo sapiens, UniProt Q8WUI4).
T1 sequence (Q8WUI4 1-952): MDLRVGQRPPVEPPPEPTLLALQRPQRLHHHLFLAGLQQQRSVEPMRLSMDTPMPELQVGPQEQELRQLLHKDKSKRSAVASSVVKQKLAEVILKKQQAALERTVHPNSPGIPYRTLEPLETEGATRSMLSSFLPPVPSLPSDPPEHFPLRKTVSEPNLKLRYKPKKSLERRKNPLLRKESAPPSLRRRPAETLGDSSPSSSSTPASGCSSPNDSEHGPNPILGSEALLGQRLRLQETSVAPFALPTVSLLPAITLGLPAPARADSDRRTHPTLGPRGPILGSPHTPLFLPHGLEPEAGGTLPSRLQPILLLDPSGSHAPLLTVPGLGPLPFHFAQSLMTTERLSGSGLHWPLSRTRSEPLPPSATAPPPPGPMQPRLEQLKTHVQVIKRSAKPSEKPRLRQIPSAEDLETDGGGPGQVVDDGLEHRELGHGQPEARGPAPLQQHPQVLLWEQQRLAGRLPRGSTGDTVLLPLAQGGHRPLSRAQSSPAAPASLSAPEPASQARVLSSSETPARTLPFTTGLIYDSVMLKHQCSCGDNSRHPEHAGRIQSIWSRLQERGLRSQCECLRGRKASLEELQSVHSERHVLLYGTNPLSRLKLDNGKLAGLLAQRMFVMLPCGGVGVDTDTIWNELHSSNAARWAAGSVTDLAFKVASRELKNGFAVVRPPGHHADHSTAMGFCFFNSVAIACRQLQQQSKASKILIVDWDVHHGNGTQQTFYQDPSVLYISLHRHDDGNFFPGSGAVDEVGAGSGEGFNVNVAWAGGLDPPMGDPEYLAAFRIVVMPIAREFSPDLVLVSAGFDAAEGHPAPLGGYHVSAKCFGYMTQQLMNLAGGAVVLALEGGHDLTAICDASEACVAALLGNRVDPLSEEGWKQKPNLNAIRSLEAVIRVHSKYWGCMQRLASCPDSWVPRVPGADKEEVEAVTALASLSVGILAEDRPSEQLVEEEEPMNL
The experiment in a line: Recombinant HDAC activity assay. The conditions noted are these: for % HDAC activity, Class IIa HDACs, 7: recombinant protein incubated with 50 µM compound, 2 hrs.

In the next test the target is recombinant HDAC9 (Homo sapiens, UniProt Q9UKV0). The experiment in a line: Recombinant HDAC activity assay. The conditions noted are these: for remaining activity at 50 µM: 2 h, read-out: % HDAC activity, Class IIa HDACs, 9.
recombinant HDAC9, sequence (Q9UKV0 whole entry): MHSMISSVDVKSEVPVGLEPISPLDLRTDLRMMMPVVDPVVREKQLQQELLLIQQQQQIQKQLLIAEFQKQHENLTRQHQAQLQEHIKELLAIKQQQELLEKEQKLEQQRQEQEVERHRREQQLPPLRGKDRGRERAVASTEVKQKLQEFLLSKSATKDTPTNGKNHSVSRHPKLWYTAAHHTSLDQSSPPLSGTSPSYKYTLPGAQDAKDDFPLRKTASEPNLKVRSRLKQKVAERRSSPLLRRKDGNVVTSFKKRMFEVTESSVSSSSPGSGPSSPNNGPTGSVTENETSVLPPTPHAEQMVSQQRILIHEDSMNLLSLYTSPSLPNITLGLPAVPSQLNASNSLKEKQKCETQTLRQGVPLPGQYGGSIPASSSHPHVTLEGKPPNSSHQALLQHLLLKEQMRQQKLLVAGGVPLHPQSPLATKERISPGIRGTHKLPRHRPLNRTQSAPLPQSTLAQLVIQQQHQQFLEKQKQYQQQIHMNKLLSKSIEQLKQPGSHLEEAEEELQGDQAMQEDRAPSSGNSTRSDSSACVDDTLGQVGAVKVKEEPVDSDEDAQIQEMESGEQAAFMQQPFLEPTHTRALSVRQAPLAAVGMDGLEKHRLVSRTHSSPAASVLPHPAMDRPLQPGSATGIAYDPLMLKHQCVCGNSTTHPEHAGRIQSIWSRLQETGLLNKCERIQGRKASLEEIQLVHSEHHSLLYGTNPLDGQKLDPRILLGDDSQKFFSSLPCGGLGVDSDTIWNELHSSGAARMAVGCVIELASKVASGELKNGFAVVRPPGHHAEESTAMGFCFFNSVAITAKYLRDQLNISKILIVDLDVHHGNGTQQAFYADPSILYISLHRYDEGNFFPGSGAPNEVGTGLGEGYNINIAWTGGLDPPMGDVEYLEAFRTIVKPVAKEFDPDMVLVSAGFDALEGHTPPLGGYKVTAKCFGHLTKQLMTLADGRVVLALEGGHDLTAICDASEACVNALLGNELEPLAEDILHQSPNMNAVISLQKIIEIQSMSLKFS
For another test, the target named is recombinant HDAC1 (Homo sapiens, UniProt Q13547). The experiment in a line: Recombinant HDAC activity assay. The settings on record: for remaining activity at 50 µM: 2 h, read-out: % HDAC activity, Class I HDACs, 1.
recombinant HDAC1, sequence (Q13547 whole entry): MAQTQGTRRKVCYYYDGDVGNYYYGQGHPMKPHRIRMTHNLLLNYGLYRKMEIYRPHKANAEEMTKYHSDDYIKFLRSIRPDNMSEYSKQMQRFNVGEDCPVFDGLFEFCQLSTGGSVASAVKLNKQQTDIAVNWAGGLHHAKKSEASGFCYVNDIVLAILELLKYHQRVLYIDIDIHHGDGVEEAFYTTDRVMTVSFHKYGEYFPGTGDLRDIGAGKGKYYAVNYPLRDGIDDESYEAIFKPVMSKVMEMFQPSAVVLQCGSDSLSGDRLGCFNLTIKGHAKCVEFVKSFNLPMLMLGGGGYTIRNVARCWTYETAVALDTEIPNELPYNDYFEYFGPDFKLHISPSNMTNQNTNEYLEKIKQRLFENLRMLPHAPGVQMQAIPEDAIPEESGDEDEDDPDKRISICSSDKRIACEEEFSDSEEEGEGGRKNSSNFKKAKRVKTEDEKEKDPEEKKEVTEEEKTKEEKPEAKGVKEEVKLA
The next test deals with recombinant HDAC2 (Homo sapiens, UniProt Q92769). The experiment in a line: Recombinant HDAC activity assay. The conditions noted are these: for remaining activity at 50 µM: 2 h, read-out: % HDAC activity, Class I HDACs, 2.
recombinant HDAC2, sequence (Q92769 whole entry): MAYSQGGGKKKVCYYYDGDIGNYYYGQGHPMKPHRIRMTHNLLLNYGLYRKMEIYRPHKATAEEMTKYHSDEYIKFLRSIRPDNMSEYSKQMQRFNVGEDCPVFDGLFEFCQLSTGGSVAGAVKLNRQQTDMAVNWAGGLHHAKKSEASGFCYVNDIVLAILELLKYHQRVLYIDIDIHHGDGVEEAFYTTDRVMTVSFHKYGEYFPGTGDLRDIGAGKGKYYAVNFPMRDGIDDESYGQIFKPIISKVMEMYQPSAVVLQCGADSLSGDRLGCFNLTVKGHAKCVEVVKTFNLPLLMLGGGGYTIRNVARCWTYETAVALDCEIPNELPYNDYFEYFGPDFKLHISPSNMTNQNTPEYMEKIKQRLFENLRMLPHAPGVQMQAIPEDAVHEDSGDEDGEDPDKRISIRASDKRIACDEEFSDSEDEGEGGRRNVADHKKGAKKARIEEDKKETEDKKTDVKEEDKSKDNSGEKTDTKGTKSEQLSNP
The target in another test is T2, recombinant HDAC8 (Homo sapiens, UniProt Q9BY41).
T2 sequence (Q9BY41 1-377): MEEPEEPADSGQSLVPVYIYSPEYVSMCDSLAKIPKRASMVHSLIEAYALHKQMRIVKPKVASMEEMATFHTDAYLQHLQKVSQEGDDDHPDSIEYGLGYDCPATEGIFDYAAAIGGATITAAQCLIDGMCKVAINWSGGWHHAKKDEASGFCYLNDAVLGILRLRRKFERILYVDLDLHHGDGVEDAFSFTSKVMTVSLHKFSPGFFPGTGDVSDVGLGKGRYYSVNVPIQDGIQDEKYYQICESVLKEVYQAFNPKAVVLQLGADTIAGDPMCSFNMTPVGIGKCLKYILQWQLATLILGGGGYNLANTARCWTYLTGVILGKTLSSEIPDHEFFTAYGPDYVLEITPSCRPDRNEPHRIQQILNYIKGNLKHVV
The experiment in a line: Recombinant HDAC activity assay. The conditions noted are these: for remaining activity at 50 µM: 2 h, read-out: % HDAC activity, Class I HDACs, 8.

In a further test the target is T3, recombinant HDAC6 (Homo sapiens, UniProt Q9UBN7).
T3 sequence (Q9UBN7 1-1215): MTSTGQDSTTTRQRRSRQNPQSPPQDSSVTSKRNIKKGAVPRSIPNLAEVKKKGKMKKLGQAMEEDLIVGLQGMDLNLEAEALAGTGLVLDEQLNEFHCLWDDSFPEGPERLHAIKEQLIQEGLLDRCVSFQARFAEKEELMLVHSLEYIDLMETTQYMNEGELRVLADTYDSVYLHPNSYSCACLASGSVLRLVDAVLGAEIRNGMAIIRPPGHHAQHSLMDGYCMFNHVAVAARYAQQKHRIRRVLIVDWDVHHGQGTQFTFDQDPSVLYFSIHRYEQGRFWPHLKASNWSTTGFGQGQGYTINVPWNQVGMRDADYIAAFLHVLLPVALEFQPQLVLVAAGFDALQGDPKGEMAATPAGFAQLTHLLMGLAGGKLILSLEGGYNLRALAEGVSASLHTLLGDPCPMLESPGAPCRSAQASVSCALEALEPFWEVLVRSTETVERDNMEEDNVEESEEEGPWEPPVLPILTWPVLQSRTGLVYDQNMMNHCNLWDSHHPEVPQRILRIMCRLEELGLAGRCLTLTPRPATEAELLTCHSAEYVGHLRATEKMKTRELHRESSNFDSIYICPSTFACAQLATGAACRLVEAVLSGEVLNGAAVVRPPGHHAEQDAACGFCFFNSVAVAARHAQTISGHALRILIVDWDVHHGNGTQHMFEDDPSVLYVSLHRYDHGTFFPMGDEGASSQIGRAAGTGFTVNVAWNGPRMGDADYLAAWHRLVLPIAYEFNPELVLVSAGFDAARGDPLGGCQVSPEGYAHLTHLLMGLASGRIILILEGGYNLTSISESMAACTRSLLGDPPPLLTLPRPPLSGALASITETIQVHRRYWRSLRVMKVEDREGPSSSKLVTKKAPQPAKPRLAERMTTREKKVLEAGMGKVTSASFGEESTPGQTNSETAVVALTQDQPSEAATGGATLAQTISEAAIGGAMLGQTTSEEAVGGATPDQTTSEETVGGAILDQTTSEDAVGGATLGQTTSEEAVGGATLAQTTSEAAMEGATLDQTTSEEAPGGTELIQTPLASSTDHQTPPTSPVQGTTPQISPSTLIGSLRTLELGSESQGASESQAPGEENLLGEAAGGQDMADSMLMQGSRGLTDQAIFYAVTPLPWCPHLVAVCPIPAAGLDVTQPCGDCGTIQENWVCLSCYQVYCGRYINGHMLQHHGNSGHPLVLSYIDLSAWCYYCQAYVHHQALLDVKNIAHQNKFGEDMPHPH
The experiment in a line: Recombinant HDAC activity assay. The conditions noted are these: 2 h, read-out: % HDAC activity, Class IIb HDACs, 6.

The target of the next test is T4, recombinant HDAC10 (Homo sapiens, UniProt Q969S8).
T4 sequence (Q969S8 1-669): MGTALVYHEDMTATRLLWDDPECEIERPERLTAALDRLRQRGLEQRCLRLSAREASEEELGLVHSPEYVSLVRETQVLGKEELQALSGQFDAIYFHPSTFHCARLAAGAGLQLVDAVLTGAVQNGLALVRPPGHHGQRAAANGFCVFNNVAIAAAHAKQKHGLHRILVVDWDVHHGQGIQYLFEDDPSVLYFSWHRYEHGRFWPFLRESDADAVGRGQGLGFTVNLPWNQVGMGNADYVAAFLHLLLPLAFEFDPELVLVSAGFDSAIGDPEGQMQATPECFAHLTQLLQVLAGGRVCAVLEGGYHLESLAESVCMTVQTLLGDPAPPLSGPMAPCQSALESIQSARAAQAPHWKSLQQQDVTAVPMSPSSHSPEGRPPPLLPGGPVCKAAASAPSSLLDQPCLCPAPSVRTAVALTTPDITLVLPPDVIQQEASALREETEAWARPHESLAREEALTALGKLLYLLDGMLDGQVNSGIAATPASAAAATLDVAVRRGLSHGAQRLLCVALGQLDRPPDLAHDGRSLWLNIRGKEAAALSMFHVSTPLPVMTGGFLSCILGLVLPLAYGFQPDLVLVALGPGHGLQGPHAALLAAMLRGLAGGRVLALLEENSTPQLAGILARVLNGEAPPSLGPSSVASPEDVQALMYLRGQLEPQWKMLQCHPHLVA
The experiment in a line: Recombinant HDAC activity assay. The conditions noted are these: 2 h, read-out: % HDAC activity, Class IIb HDACs, 10.

Test [1] concerns HDAC activity in bovine cardiac tissue. The experiment in a line: Natural product library screen with class-selective HDAC substrates. The conditions noted are these: 2 hours treatment. In a few lines: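 The screen covered 131 natural compounds against bovine cardiac tissue lysate at 30 µg protein/well in PBS (pH 7.4 lysis buffer with Triton X-100 and NaCl). Test compound for 2 h, then separate class I, IIa or IIb fluorogenic acyl-lysine-AMC substrates for 2 h at 37 °C. Developer (Triton X-100, 3 µM TSA, 0.75 mg/ml trypsin) for 20 min; fluorescence read at 360/460 nm.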

[2] abbreviates: recombinant protein incubated with 50 µM compound, 2 hrs.

Structures can show the parent of a compound that is named as a salt.

recombinant HDAC3, sequence (O15379 whole entry): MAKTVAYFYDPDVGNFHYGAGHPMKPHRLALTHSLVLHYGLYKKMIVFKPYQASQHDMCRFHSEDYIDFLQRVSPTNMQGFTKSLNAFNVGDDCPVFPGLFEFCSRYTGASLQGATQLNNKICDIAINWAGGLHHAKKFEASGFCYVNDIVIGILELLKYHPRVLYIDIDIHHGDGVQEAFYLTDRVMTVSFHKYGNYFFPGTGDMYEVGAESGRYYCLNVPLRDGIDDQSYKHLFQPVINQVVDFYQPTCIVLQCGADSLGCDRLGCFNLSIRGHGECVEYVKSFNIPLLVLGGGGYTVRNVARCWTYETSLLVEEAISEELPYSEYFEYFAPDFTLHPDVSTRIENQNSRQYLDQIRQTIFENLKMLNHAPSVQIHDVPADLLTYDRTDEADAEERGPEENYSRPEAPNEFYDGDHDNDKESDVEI
recombinant HDAC3, sequence (Q9Y618 395-489 partner limits assumed): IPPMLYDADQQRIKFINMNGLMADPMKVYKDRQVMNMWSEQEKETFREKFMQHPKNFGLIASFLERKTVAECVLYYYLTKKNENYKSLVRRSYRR

For the molecule `O=c1cc(-c2ccccc2)oc2cc(O)c(O)c(O)c12` [Baicalein], the remaining activity at 50 µM at recombinant HDAC3 turned out to be 59.2%; at recombinant HDAC5 it was 76.6%; on recombinant HDAC9, 66.1%. Also, on recombinant HDAC7, the “% HDAC activity, Class IIa HDACs, 7” value was “-”.

In the case of `O=C(O)[C@H]1O[C@@H](Oc2cc3oc(-c4ccccc4)cc(=O)c3c(O)c2O)[C@H](O)[C@@H](O)[C@@H]1O` [Baicalin], the remaining activity at 50 µM at recombinant HDAC1 came out at 89%; on recombinant HDAC2 it was 72.9%; at recombinant HDAC3, 81.7%; at recombinant HDAC8, 78.3%; on recombinant HDAC5, 81.8%; on recombinant HDAC9 it was 91.5%. In addition, the remaining activity at 50 µM on recombinant HDAC6 turned out to be 86.2%; at recombinant HDAC10 it was 84.7%. The “% HDAC activity, Class IIa HDACs, 7” value at recombinant HDAC7 is listed as “-”.

As for `COc1ccc2cc3[n+](cc2c1OC)CCc1cc2c(cc1-3)OCO2` [Berberine HCl, berberine hydrochloride], the remaining activity at 50 µM came out at 50.5% at recombinant HDAC1; 70.3% on recombinant HDAC2; 48.3% on recombinant HDAC3; 46.8% at recombinant HDAC8; 60.9% on recombinant HDAC6; 45% on recombinant HDAC10.

With `O=C(O)/C=C/c1ccc(O)c(O)c1` [Caffeic acid], the “% HDAC activity, Class IIa HDACs, 7” value at recombinant HDAC7 is given as “-”.

As to `O=C1c2c(O)cc(O)cc2O[C@H](c2cc(O)c(O)c(O)c2)[C@H]1O` [Dihydromyricetin], the remaining activity at 50 µM on recombinant HDAC1 was found to be 90%; on recombinant HDAC2, 73.9%; at recombinant HDAC3, 82.5%; at recombinant HDAC8 it was 81.9%; at recombinant HDAC5, 73.4%; at recombinant HDAC7 (2 h, read-out: % HDAC activity, Class IIa HDACs, 7), 94%. Moreover, the remaining activity at 50 µM on recombinant HDAC9 is 92.5%; at recombinant HDAC10, 86.3%.

Turning to `O=C1Nc2ccccc2/C1=C1/Nc2ccccc2C1=O` [Indirubin], the remaining activity at 50 µM on recombinant HDAC1 was 61.5%; at recombinant HDAC2 it was 58.7%; on recombinant HDAC3, 56.6%; at recombinant HDAC8 it was 58.4%; at recombinant HDAC6, 65.7%; at recombinant HDAC10 it was 67%. The “% HDAC activity, Class IIa HDACs, 7” value at recombinant HDAC7 is recorded as “-”.

With `O=c1c(O)c(-c2ccc(O)cc2)oc2cc(O)cc(O)c12` [Kaempferol], the remaining activity at 50 µM at recombinant HDAC1 amounted to 72.8%; at recombinant HDAC2, 71.7%; on recombinant HDAC3 it was 66.9%; on recombinant HDAC8, 68.7%; at recombinant HDAC5, 73.5%; on recombinant HDAC9, 70.6%. Further, on recombinant HDAC10, the remaining activity at 50 µM came out at 71.6%. The “% HDAC activity, Class IIa HDACs, 7” value on recombinant HDAC7 is “-”.

With `O.O=c1c(O)c(-c2ccc(O)cc2O)oc2cc(O)cc(O)c12` [Morin hydrate], the “% HDAC activity, Class I HDACs, 1” value at recombinant HDAC1 (setting [2]) amounted to 62.3%. Further, the “% HDAC activity, Class I HDACs, 2” value at recombinant HDAC2 (setting [2]) is given as 43.3%. The “% HDAC activity, Class I HDACs, 3” value on recombinant HDAC3 (setting [2]) came out at 56.0%. Besides, the “% HDAC activity, Class I HDACs, 8” value at recombinant HDAC8 (setting [2]) is 49.3%. Moreover, the “% HDAC activity, Class IIa HDACs, 5” value at recombinant HDAC5 (setting [2]) stood at 56.7%. On recombinant HDAC7, the “% HDAC activity, Class IIa HDACs, 7” value is given as “-”. Also, the “% HDAC activity, Class IIa HDACs, 9” value at recombinant HDAC9 (setting [2]) is reported as 56.1%.

Turning to `O=c1c(O)c(-c2cc(O)c(O)c(O)c2)oc2cc(O)cc(O)c12` [Myricetin], the remaining activity at 50 µM was determined as 68% at recombinant HDAC1; 59.9% on recombinant HDAC3; 60.2% on recombinant HDAC8; 65.1% on recombinant HDAC5; 77% at recombinant HDAC9; 63.4% on recombinant HDAC10. The “% HDAC activity, Class IIa HDACs, 7” value on recombinant HDAC7 is listed as “-”. In [1], the “catalytic HDAC activity across class I, IIa and IIb substrates, effect in words” value is given as “pan-HDAC inhibition”.
